According to paper PMC6360136 (Investigational new drugs, 2018):

What was measured:
EC68 cells = assay: Cell viability assay; type: cell-based, human; details: EC68 primary pancreatic cancer cells, MTT, 48 h
EC46 cells = assay: Cell viability assay; type: cell-based, human; details: EC46 primary pancreatic cancer cells, MTT, 48 h
[1] = tested on: RTKs (EGFR, Met, IGF-1Rβ) in PANC-1 and EC46 cells; assay: Immunoblot analysis of receptor tyrosine kinases; type: cell-based, human; details: 24 h
Method in brief: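 PANC-1 and EC46 cells were seeded at 200,000/well and attached overnight. Medium was renewed with the test compound or EtOH control added. Whole-cell lysates were taken at 24 h in phosphatase-safe buffer and protein was quantified by BCA. Equal protein was resolved on 4–12% SDS-PAGE and transferred to PVDF. Blots were probed for EGFR, Met, IGF-1Rβ and β-actin, with chemiluminescent detection.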

[2] = tested on: orthotopic pancreatic patient-derived xenograft (PDX) tumor; assay: In vivo efficacy study in orthotopic pancreatic PDX mouse model; details: 0.25 mg/kg i.p. every other day, NSG mice
Method in brief: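 A surgically resected human pancreatic ductal adenocarcinoma was expanded as 3 × 3 mm flank implants in female NSG mice and passaged at 2.0 cm. Second-generation tumour was then implanted orthotopically. On postoperative day 45 (palpable, 3–4 mm), mice were randomised to test compound 0.25 mg/kg i.p. or DMSO control every other day until endpoint. Diameter was measured by calipers and ultrasound every 3–5 days and volume calculated from it. Analysis used repeated-measures two-way ANOVA with Sidak tests.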

[3] = tested on: orthotopic pancreatic PDX tumor; assay: TUNEL staining of PDX tumors; type: in vivo, NSG mice; details: PDX tumors at euthanasia, 0.25 mg/kg i.p. every other day, vs vehicle
Method in brief: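 Orthotopic PDX mice received test compound 0.25 mg/kg i.p. or DMSO every other day. At endpoint, tumours were formalin-fixed and paraffin-embedded, and 5 micron sections were cut. Sections were stained for Ki-67 (proliferation) or by TUNEL (apoptosis). Ki-67 was scored as the average number of positive cells per high-power field by image analysis.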

## CC[C@H](C)[C@@H]1C(=O)N2CCC[C@@H]2C(=O)O[C@H](C(C)(C)C)C[C@@H](C)C[C@@H](O)C(C)(C)C2=N[C@H](CCC(=O)N[C@@H](Cc3ccc(OC)cc3)C(=O)N(C)[C@@H](C)C(=O)N1C)CS2 [Apra S10, apratoxin S10]
EC68 cells
  GI50: 0.35 nM
EC46 cells
  GI50: 0.32 nM
[1]
  effect on RTKs: potently downregulated various RTKs
[2]
  tumor growth (tumor volume): significantly retarded tumor growth
[3]
  number of cells undergoing apoptosis (TUNEL): no difference
